Calls of active or inactive are those of the source. The calls are words filed in the database; no cut-off is given here.
Tests used:
Format in all cases: cell-based
[1] = target: T1, Antigen-presenting glycoprotein CD1d (Homo sapiens) (UniProt P15813); assay: Binding affinity to C1R-hCD1d expressed in human B cells assessed as increase in Th2 cytokine release in mouse iNKT cells upto 100 ng/ml after 36 hrs by ELISA
T1 sequence (whole entry): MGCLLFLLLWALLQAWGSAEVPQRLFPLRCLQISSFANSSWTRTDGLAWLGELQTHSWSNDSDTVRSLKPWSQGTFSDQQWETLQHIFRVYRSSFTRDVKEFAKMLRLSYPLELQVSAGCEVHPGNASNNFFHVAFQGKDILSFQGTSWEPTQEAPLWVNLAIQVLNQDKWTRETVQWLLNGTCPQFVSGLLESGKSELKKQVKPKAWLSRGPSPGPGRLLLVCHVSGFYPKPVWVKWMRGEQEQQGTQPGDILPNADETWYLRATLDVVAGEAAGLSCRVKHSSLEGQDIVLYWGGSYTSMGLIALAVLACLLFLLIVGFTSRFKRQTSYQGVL

[2] = target: T1, Antigen-presenting glycoprotein CD1d (Homo sapiens); assay: Binding affinity to C1R-hCD1d expressed in human B cells assessed as change in IFN-gamma/IL4 ratio in human iNKT cells upto 100 ng/ml after 36 hrs by ELISA
In short: (§1)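 C1R cells expressing human CD1d were pulsed with lipid at a range of concentrations. 5 × 10⁴ pulsed targets were co-cultured with 2 × 10⁴ human iNKT line cells at 37 °C for 36 h. IFN-γ and IL-4 in the harvested supernatants were quantified by ELISA, and IFN-γ/IL-4 and IL-4/IFN-γ ratios were derived from these values.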

[3] = target: T1, Antigen-presenting glycoprotein CD1d (Homo sapiens); assay: Binding affinity to C1R-hCD1d expressed in human B cells assessed as increase in Th1 cytokine release in mouse iNKT cells upto 100 ng/ml after 36 hrs by ELISA
[4] = target: T1, Antigen-presenting glycoprotein CD1d (Homo sapiens); assay: Binding affinity to C1R-hCD1d expressed in human B cells assessed as increase in IFN-gamma/IL4 ratio in mouse iNKT cells upto 100 ng/ml after 36 hrs by ELISA
[5] = target: T1, Antigen-presenting glycoprotein CD1d (Homo sapiens); assay: Binding affinity to C1R-hCD1d expressed in human B cells assessed as activation of IL-4 release in human iNKT cells upto 100 ng/ml after 36 hrs by ELISA; in short: as §1
[6] = target: T1, Antigen-presenting glycoprotein CD1d (Homo sapiens); assay: Binding affinity to C1R-hCD1d expressed in human B cells assessed as activation of IFN-gamma release in human iNKT cells upto 100 ng/ml after 36 hrs by ELISA; in short: as §1

Activity [1]	Activity [2]	Activity [3]	Activity [4]	Activity [5]	Activity [6]	SMILES
Active	inactive	Active	Active			CCCCC/C=C\C/C=C\CCCCCCCCCC(=O)N[C@@H](CO[C@H]1O[C@H](CO)[C@H](O)[C@H](O)[C@H]1O)[C@H](O)[C@H](O)CCCCCCCCCCCCCC
Active	inactive	Active	Active	Active	Active	CCCCCCCCCCCCCCCCCCCCCCCCCC(=O)N[C@@H](CO[C@H]1O[C@H](CO)[C@H](O)[C@H](O)[C@H]1O)[C@H](O)[C@H](O)CCCCCCCCCCC
Active	inactive	Active	Active	Active	Active	CCCCCCCCCCCCCCCCCCCCCCCCCC(=O)N[C@@H](CO[C@H]1O[C@H](CO)[C@H](O)[C@H](O)[C@H]1O)[C@H](O)[C@H](O)CCCCCCCC
	inactive	Active	Active	Active	Active	CCCCCCCCCCCCCCCCCCCCCCCCCC(=O)N[C@@H](CO[C@H]1O[C@H](CO)[C@H](O)[C@H](O)[C@H]1O)[C@H](O)[C@H](O)CCCCCCCCCCCCCC
Active	inactive	Active	Active	Active	Active	CCCCCCCCCCCCCCCCCCCCCCCCCC(=O)N[C@@H](CO[C@H]1O[C@H](CO)[C@H](O)[C@H](O)[C@H]1O)[C@H](O)[C@H](O)CCCCC

Source: ChEMBL document CHEMBL1641364, “Synthesis of truncated analogues of the iNKT cell agonist, α-galactosyl ceramide (KRN7000), and their biological evaluation” (Bioorg Med Chem, 2011)
